For 37 sequences, folding enthalpy and Tm results are on record in the array DNA melting data of Ke et al. (doi:10.1101/2024.01.08.574731).

Series [1] can be described thus: folding enthalpy; higher = less favourable; fluorescence melt of hairpins on a sequencing array, two-state fit. Particulars: sodium 0.088 M. The method in brief:
(§1)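 To match UV melts, fitted temperatures were raised by 9.35 °C. These fits were bootstrapped two-state models that gave melting temperature and folding enthalpy, combined by inverse variance over four replicates. The input was normalised Cy3 fluorescence of library hairpins with annealed Cy3 and quencher oligos on a sequenced MiSeq flow cell, imaged in 50 mM Na-HEPES pH 8.0, 25 mM NaCl in 2.5 °C steps up to 60 °C.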

The nature of series [2]: melting temperature; fluorescence melt of hairpins on a sequencing array, two-state fit, raised by 9.35 °C to match UV melts. The following applies: sodium 0.088 M. The method in brief:
as §1

As for GGACAAGGAAACTCGTCC ((((.((....)).)))), the folding enthalpy in series [1] was -29.2 kcal/mol. The Tm in series [2] came to 39.2 °C.

Regarding GCAGGGCGAAAGCACCGC ((.(.((....)).).)), the folding enthalpy in series [1] was -16 kcal/mol. Further, in series [2], the Tm was found to be 57.7 °C.

Regarding GGTCACGGAAACACGACC ((((..(....)..)))), the folding enthalpy in series [1] was -18.5 kcal/mol. Also, in series [2], the Tm was 34.5 °C.

With GATGGCGAAAGCCACATC ((((((....)))..))), in series [1], the folding enthalpy is -7.73 kcal/mol. For the same sequence, the Tm in series [2] came to 28.8 °C.

Consider GTGCTTGGAAACAGGCAC ((((.((....)).)))), for which the folding enthalpy in series [1] was -41 kcal/mol. The Tm in series [2] was determined as 53.4 °C.

Take GATCTGACACCAGATC ((((((....)))))): the folding enthalpy in series [1] was -34.7 kcal/mol. Besides, the Tm in series [2] turned out to be 46.1 °C.

Regarding GATCTCTCCAGAGATC ((((((....)))))), in series [1], the folding enthalpy was -40.2 kcal/mol. The Tm in series [2] was 56.7 °C.

Regarding GCGTCGCGAAAGCGGTGC ((..(((....)))..)), the folding enthalpy in series [1] is -18.1 kcal/mol. Besides, the Tm in series [2] is 58.9 °C.

In the case of GAAGAGACGAAAGTCTTC (((..(((....)))))), the folding enthalpy in series [1] is -9.13 kcal/mol. In addition, the Tm in series [2] stood at 30.6 °C.

Regarding GGACCCCGAAAGGGTCC (((.(((....)))))), in series [1], the folding enthalpy was -30.2 kcal/mol. Moreover, the Tm in series [2] was 68 °C.

Turning to GAACGTGGAAACACATTC (((.(((....))).))), the folding enthalpy in series [1] was -17.1 kcal/mol. In series [2], the Tm is 32.9 °C.

As for GCCTGCTCGAAAGAGGGC (((..(((....)))))), the folding enthalpy in series [1] is -15.7 kcal/mol. Further, the Tm in series [2] was found to be 44.5 °C.

On to GTAAAGACGAAAGTCTAC (((..(((....)))))), for which, in series [1], the folding enthalpy was -11.6 kcal/mol. Further, the Tm in series [2] was determined as 29.8 °C.

Regarding GCAGAAACGAAAGTTTGC (((..(((....)))))), the folding enthalpy in series [1] is -20.3 kcal/mol. Further, the Tm in series [2] is 35.7 °C.

In the case of GGGTTCGAAAGAAATCCC ((((((....)))..))), the folding enthalpy in series [1] was -21.3 kcal/mol. For the same sequence, the Tm in series [2] was determined as 33.6 °C.

As to GGGTTATCGAAAGATCCC (((..(((....)))))), in series [1], the folding enthalpy was -24.3 kcal/mol. In addition, the Tm in series [2] came out at 34.9 °C.

Take GATCCCTATGGGATC ((((((...)))))): the folding enthalpy in series [1] was -36.1 kcal/mol. In addition, the Tm in series [2] amounted to 64.8 °C.

As for GTACGTGGAAACACGTGC (.(((((....))))).), the folding enthalpy in series [1] was -28 kcal/mol. Moreover, in series [2], the Tm is 54.2 °C.

As for GATCACTTAAGTGATC ((((((....)))))), in series [1], the folding enthalpy is -38 kcal/mol. The Tm in series [2] is 59.3 °C.

For GCGACAGGAAACTGCCGC (((.(((....))).))), the folding enthalpy in series [1] was -46.4 kcal/mol. Further, in series [2], the Tm turned out to be 55.9 °C.

On to GTGGTCGGAAACGACTAC ((.((((....)))).)), for which, in series [1], the folding enthalpy is -30 kcal/mol. Besides, the Tm in series [2] amounted to 53.7 °C.

With GCCATGCGAAAGCATAGC ((.((((....)))).)), the folding enthalpy in series [1] is -17 kcal/mol. For the same sequence, the Tm in series [2] amounted to 51.6 °C.

In the case of GTCCGAGGAAACTCGAAC ((.((((....)))).)), the folding enthalpy in series [1] was -21.3 kcal/mol. The Tm in series [2] stood at 41.3 °C.

Turning to GGATGCGAAAGCATCTCC ((((((....)))..))), in series [1], the folding enthalpy is -9.29 kcal/mol. For the same sequence, the Tm in series [2] worked out at 52.6 °C.

For the sequence GCCTCAGGAAACCAAGGC ((((..(....)..)))), the folding enthalpy in series [1] was -28.6 kcal/mol. The Tm in series [2] is 33.2 °C.

Regarding GGAATGGGAAACCATTCC (((((((....))))))), the folding enthalpy in series [1] was -45.1 kcal/mol. Further, the Tm in series [2] is 60.4 °C.

GAGAGCGAAAGCTCGCTC ((((((....)))..))): in series [1], the folding enthalpy was -13 kcal/mol. Besides, the Tm in series [2] worked out at 66.9 °C.

As for GCGAGGCGAAAGCCCCGC (((.(((....))).))), the folding enthalpy in series [1] was -26.6 kcal/mol. Also, the Tm in series [2] was found to be 68.5 °C.

As for GATCCGATTCCGGATC ((((((....)))))), the folding enthalpy in series [1] is -43.5 kcal/mol. The Tm in series [2] was found to be 57.1 °C.

As for GGCAACGAAAGTTGGCC ((((((....))).))), in series [1], the folding enthalpy was -18.7 kcal/mol. Besides, the Tm in series [2] was found to be 64 °C.

In the case of GTCAACGGAAACGCTGAC ((((.((....)).)))), the folding enthalpy in series [1] was -35.8 kcal/mol. Also, the Tm in series [2] stood at 46.4 °C.

Turning to GAAACCGAAAGGTAATTC ((((((....)))..))), the folding enthalpy in series [1] is -9.6 kcal/mol. In addition, in series [2], the Tm amounted to 27.9 °C.

GGTACGGGAAACTGTGCC ((.((.(....).)).)): the folding enthalpy in series [1] was -31.2 kcal/mol. The Tm in series [2] was found to be 43.1 °C.

GAGGGCGAAAGCCACTC ((((((....))).))): in series [1], the folding enthalpy is -13.7 kcal/mol. Also, in series [2], the Tm is 53.4 °C.

GCGTATTTACGC ((((....)))): the folding enthalpy in series [1] was -26.7 kcal/mol. In addition, the Tm in series [2] is 54.5 °C.

On to GGAGCGCGAAAGCGTTCC (((.(((....))).))), for which the folding enthalpy in series [1] is -35 kcal/mol. The Tm in series [2] came to 67.6 °C.

For GCCGCTGGAAACGGTGGC (((.(.(....).).))), the folding enthalpy in series [1] is -44.9 kcal/mol. Further, the Tm in series [2] is 51.7 °C.
